ChEMBL document CHEMBL3286173, “Graphite catalyzed solvent free synthesis of dihydropyrimidin-2(1H)-ones/thiones and their antidiabetic activity” (Bioorg Med Chem Lett, 2014)

molecular target: T1, Pancreatic alpha-amylase (Sus scrofa) (UniProt P00690); assay: Inhibition pig alpha-amylase at 300 ug/ml pretreated for 30 mins followed by addition of 1% starch for 10 mins by spectrometer; conditions: not given
T1 sequence (whole entry): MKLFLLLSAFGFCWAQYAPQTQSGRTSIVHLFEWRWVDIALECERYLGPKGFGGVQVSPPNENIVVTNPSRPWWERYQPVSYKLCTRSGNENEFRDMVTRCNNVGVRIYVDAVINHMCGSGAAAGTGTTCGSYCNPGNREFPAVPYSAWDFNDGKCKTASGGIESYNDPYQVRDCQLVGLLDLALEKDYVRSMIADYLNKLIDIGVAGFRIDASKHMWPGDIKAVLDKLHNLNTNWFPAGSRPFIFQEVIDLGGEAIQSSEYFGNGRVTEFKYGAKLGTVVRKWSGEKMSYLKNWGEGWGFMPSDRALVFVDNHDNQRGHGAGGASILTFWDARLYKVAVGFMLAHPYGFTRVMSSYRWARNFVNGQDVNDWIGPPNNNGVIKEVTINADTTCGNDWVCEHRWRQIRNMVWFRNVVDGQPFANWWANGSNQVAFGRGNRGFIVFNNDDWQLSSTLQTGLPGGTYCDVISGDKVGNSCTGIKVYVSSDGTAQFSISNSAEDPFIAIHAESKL
Procedure, shortened: (§1)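 Porcine pancreatic α-amylase (1.28 mg in 25 ml PBS) was preincubated with compounds in methanol (50, 150 or 300 µg/ml) at 37°C for 30 min. PBS containing 1% starch was then added for 10 min at 37°C. The reaction was stopped with DNSA in a boiling bath for 10 min, and OD was read at 540 nm against a 0.2% maltose reference. Acarbose was the positive control. Runs were in triplicate with SD, giving % inhibition relative to an uninhibited control.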

inhibition [%] | SMILES
97.2 | CCOC(=O)C1=C(C)NC(=S)NC1c1ccccc1 (configuration not stated)

molecular target: T1, Pancreatic alpha-amylase (Sus scrofa); conditions: 100 mg/ml

inhibition [%] | SMILES
100 | C[C@H]1O[C@H](O[C@H]2[C@H](O)[C@@H](O)[C@@H](O[C@H]3[C@H](O)[C@@H](O)C(O)O[C@@H]3CO)O[C@@H]2CO)[C@H](O)[C@@H](O)[C@@H]1N[C@H]1C=C(CO)[C@@H](O)[C@H](O)[C@H]1O (some centres not stated)

molecular target: T1, Pancreatic alpha-amylase (Sus scrofa); assay: Inhibition pig alpha-amylase at 50 to 300 ug/ml pretreated for 30 mins followed by addition of 1% starch for 10 mins by spectrometer; conditions: not given
Procedure, shortened: as §1, with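 “PBS” for “Porcine pancreatic α-amylase (1.28 mg in 25 ml PBS) was preincubated with compounds in methanol (50, 150 or 300 µg/ml) at 37°C for 30 min. PBS”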

inhibition [%] | SMILES
26.5 | CCOC(=O)C1=C(C)NC(=O)NC1c1cccc([N+](=O)[O-])c1 (configuration not stated)
0 | CCOC(=O)C1=C(C)NC(=O)NC1c1ccccc1 (configuration not stated)
0 | CCOC(=O)C1=C(C)NC(=O)NC1c1ccc(OC)cc1 (configuration not stated)
66.5 | CCOC(=O)C1=C(C)NC(=S)NC1c1ccc(OC)cc1 (configuration not stated)
0 | CCOC(=O)C1=C(C)NC(=O)NC1c1ccccc1F (configuration not stated)
0 | CCOC(=O)C1=C(C)NC(=S)NC1c1cccc(OC)c1 (configuration not stated)
63.8 | CCOC(=O)C1=C(C)NC(=O)NC1c1ccc(F)cc1 (configuration not stated)
0 | CCOC(=O)C1=C(C)NC(=O)NC1c1ccc2c(c1)OCO2 (configuration not stated)
0 | CCOC(=O)C1=C(C)NC(=O)NC1c1ccc([N+](=O)[O-])cc1 (configuration not stated)
0 | CCOC(=O)C1=C(C)NC(=S)N[C@H]1c1cccc(O)c1
